CHO parental Ca: signal in parental CHO cells, OX1R antagonist counter-screen; parental CHO-K1, ATP-induced calcium, Fluo-8 fluorescence; inhibition, % at 5.6 µM; AID 463079; hit rate 0.63% among 330,000;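 active means inhibition above that plate's mean sample inhibition plus 3 SD, cut at about 26% in these data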
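test system = CHO parental line | reagent = ATP stimulus | measured by = intracellular calcium via Fluo-8 no-wash fluorescent dye | control set = ATP and no-ATP DMSO wells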
TAAR1 antag: human TAAR1 antagonism | CHO RD-HGA16 TAAR1, Fluo-8 calcium fluorescence, antagonist | inhibition, % at 3 µM | hit rate 1.5% among 360,000 | AID 624466;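 active means inhibition above a per-plate cutoff, the mean inhibition of test compounds on that plate plus 3 SD, cut at about 49% in these data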
Target sequence (Q96RJ0 whole entry, looked up): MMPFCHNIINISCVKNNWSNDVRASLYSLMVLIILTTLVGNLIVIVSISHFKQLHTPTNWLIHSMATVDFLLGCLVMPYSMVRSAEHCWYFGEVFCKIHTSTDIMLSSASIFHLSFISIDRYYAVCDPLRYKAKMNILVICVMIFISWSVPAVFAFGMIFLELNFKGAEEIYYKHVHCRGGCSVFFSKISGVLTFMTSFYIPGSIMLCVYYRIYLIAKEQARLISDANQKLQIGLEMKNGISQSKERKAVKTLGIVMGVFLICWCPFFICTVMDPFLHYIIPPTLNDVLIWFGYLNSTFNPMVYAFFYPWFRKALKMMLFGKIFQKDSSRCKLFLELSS
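Test system: hTAAR1-expressing CHO RD-HGA16 cells, Gα16-coupled; Probe or stimulus: EC80 β-phenethylamine stimulus; Compound dosing: single nominal final test compound concentration of 3 µM; Timing: 140 s kinetic read after compound, 140 s after agonist; Signal: Fluo-8 calcium-sensitive fluorescence; Measure: % inhibition of agonist calcium response; Controls: DMSO and EC80 PEA controls.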
GPR7 antag: blocks human GPR7 receptor signaling; P48145; GPR7-expressing cells, fluorescence antagonist assay; inhibition, % at 4.4 µM; hit rate 1.1% among 290,000; in the data active means inhibition above about 16%, passing the limit was not always enough;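 further: cells stimulated with the agonist NPW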
Target sequence (P48145 whole entry, looked up): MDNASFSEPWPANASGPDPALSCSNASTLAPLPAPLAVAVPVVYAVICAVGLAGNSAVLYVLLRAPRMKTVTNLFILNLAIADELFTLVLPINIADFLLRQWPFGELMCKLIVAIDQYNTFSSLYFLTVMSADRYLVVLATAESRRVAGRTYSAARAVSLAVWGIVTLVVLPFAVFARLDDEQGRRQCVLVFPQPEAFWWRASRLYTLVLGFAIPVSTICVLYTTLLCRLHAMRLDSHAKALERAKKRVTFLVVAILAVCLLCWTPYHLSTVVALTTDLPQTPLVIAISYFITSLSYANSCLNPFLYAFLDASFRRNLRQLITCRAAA
TAAR1 agonist: human TAAR1 agonism. Q96RJ0. CHO RD-HGA16 TAAR1, Fluo-8 calcium fluorescence; vehicle wells 0%, saturating PEA agonist 100%. activation, % at 3 µM. hit rate 0.99% among 360,000. AID 624467;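 active means activation above the mean activation of all test compounds in the run plus 3 SD, cut at about 38% in these data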
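Benchmarks: low control DMSO, high control PEA (EC100); System: CHO RD-HGA16 cells carrying human TAAR1 plus Gα16; Detection: Fluo-8 fluorescence, 5 s baseline then 140 s kinetic read; Schedule: 17-24 h plating, Fluo-8 75 min 37 °C, 30 min RT; Read-out basis: % activation from peak over basal fluorescence ratio, DMSO-to-PEA scaled.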
OX1R antag-1: antagonists of human orexin 1 receptor (OX1R). OX1R-expressing cells, FRET antagonist read-out. inhibition, % at 6.6 µM. hit rate 1.8% among 330,000. AID 485270; in the data active means inhibition mostly above about 38%, no sharp cut-off; inactive means mostly below about 40%
OX1R antag-2: human HCRTR1 antagonism | O43613 | CHO/OX1R cells, Fluo-8 calcium fluorescence, orexin A | inhibition, % at 5 µM | hit rate 0.43% among 330,000 | AID 434989;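 active means inhibition above its plate's threshold, mean inhibition of all tested compounds on the plate plus 3 SD, cut at about 37% in these data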
GPR7 antag conf: human GPR7 antagonism, confirmation assay | hit rate 52% among 2,400 | inhibition, % at 4.4 µM | shares compounds with GPR7 antag | AID 1952 | GPR7-expressing cells, calcium fluorescence antagonist mode; in the data active means inhibition above about 24%;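 further: stimulated with the GPR7 agonist NPW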
MCHR1 antag: antagonizes human MCHR1, a GPR7 antagonist counter-screen; inhibition, % at 4.4 µM; hit rate 62% among 2,400; shares compounds with GPR7 antag; MCHR1-expressing cells, fluorescence antagonist assay; in the data active means inhibition above about 22%
Large screens that a line does not name were inactive (follow-up assays come after a bar, where shown); ! = not active in a repeat. Shown are actives, neighbours in structure and some others; about 4.5% of the full set was active somewhere.

CCCN(CC(=O)Nc1ccccc1C)C(=O)c1cccc(S(=O)(=O)N2CCc3ccccc3C2)c1	TAAR1 antag 59.2, GPR7 antag 30.5 | GPR7 antag conf 27.9 | MCHR1 antag 55.0
Cc1ccc(S(C)(=O)=NS(=O)(=O)c2cccc3nsnc23)cc1 (stereo unspecified)	none
O=C1C2C3C=CC(C3)C2C(=O)N1c1ccc(-c2nc3ccccc3o2)cc1 (stereo unspecified)	GPR7 antag 40 | GPR7 antag conf inactive | MCHR1 antag inactive
Cc1cccc2cc(CN(CCCN(C)C)C(=S)NCCc3ccccc3)c(=O)[nH]c12	GPR7 antag 30.6 | GPR7 antag conf 48.7 | MCHR1 antag 30.4
Cc1ccc(CC(=O)Nc2ccncc2)cc1	GPR7 antag 33 | GPR7 antag conf inactive | MCHR1 antag 40
CCc1ccc(/C=C2/Sc3ccccc3N(CC(=O)NCCCN3CCOCC3)C2=O)cc1	GPR7 antag 24.6 | GPR7 antag conf inactive | MCHR1 antag inactive
O=[N+]([O-])c1ccccc1Oc1ccc(S(=O)(=O)N2CCOCC2)cc1	none (no result: GPR7 antag)
Cc1cc(C)c[n+](C2=C([O-])c3ccccc3C(=O)/C2=N\S(=O)(=O)c2cccs2)c1	none
COc1ccc(OC)c(NC(=O)COC(=O)CN(C)S(=O)(=O)c2ccc(C)cc2)c1	none
COc1cc(CN2CCC(CO)(Cc3cccc(C(F)(F)F)c3)CC2)ccc1F	GPR7 antag 34 | GPR7 antag conf inactive | MCHR1 antag 44
O=C(CSc1nnc(CNC(=O)c2c(F)cccc2Cl)o1)NC1CCCC1	none
CCOC(=O)N1CCN(CCC(=O)c2ccc(Br)cc2)CC1	none (no result: CHO parental Ca, OX1R antag-1, OX1R antag-2)
COc1ccc2c(=O)c(-c3cnn(-c4ccccc4)c3)c(C)oc2c1	none
Cc1ccc([N+](=O)[O-])cc1NC(=O)CN(C(=O)c1ccccc1Cl)C1CCCCC1	GPR7 antag 36 | GPR7 antag conf 39 | MCHR1 antag 41
CC1CN(c2ccc([N+](=O)[O-])c(NCCOc3ccc(Cl)cc3)c2)CC(C)N1 (stereo unspecified)	GPR7 antag 37.5 (no result: CHO parental Ca, OX1R antag-1, OX1R antag-2) | GPR7 antag conf 62.4 | MCHR1 antag 68.9
O=C(Nc1ccc(NC(=O)c2sc3ccccc3c2Cl)cc1)c1ccco1	none
COc1ccc(C)cc1S(=O)(=O)Nc1ccc2c(c1)OCO2	none
CCc1ccccc1NC(=O)C1CCCN(c2ncnc3onc(-c4ccc(F)cc4)c23)C1 (stereo unspecified)	GPR7 antag 28.6 | GPR7 antag conf inactive | MCHR1 antag 21.7
CN(C)c1ccc(/C=C/c2ccc3c4ccccc4ccc3[n+]2-c2ccccc2)cc1	GPR7 antag 43.3 (no result: CHO parental Ca, OX1R antag-1, OX1R antag-2) | GPR7 antag conf 79.0 | MCHR1 antag 77.5
CC(C)(C)S(=O)N1Cc2cc(C(=O)N3CCOCC3)nc(-c3cccc(Br)c3)c2[C@@H]1CCO (stereo partly specified)	none (no result: CHO parental Ca, GPR7 antag, OX1R antag-1, OX1R antag-2)
CCCn1c(SCC(=O)Nc2ccc(S(=O)(=O)N(C)C)cc2)n[nH]c1=O	none
O=C(c1ccccc1-c1ccccc1)N1CCN(c2ccccn2)CC1	GPR7 antag 27 | GPR7 antag conf inactive | MCHR1 antag 24
Cc1ccc(NC(=O)CSc2ncnc3ccccc23)cc1S(=O)(=O)N1CCCCCC1	CHO parental Ca 34, GPR7 antag 24 | GPR7 antag conf 53 | MCHR1 antag 71
COc1ccccc1OCCCc1c(C)n[nH]c1C	none
CCCCN(C(=O)CSc1nnc(-c2ccco2)o1)c1c(N)n(Cc2ccccc2)c(=O)[nH]c1=O	none
O=C(NCCc1cccs1)C(c1ccccc1)c1ccccc1	none
CN(C)CCCN1c2ccccc2Sc2ccc(Cl)cc21	GPR7 antag 35! | GPR7 antag conf 46 | MCHR1 antag 57
COc1ccc(C2C(Oc3ccccc3C)C(=O)N2Cc2ccc(F)cc2)cc1OC (stereo unspecified)	GPR7 antag 27.9 | GPR7 antag conf inactive | MCHR1 antag inactive
Cc1nnc(NCc2n[nH]c(=O)c3ccccc23)c2ccccc12	GPR7 antag 22 | GPR7 antag conf inactive | MCHR1 antag inactive
CC(C(=O)NCCCc1ccccc1)c1ccc([N+](=O)[O-])cc1 (stereo unspecified)	GPR7 antag 22 | GPR7 antag conf 33 | MCHR1 antag 58
CCCNC(=S)Nc1ccc2nc(-c3ccccn3)c(-c3ccccn3)nc2c1	none
Cc1ccc(C2CC(c3ccc(F)cc3)Nc3nc(N)nn32)cc1 (stereo unspecified)	GPR7 antag 21.1 | GPR7 antag conf inactive | MCHR1 antag inactive
O=[N+]([O-])c1ccc(NCCNS(=O)(=O)c2ccccc2)cc1	GPR7 antag 25 | GPR7 antag conf 28 | MCHR1 antag 32
COCCNC(=O)CN(C(=O)c1ccc(N2CCCC2)nc1)c1ccc(F)c(Cl)c1	none (no result: CHO parental Ca, OX1R antag-1, OX1R antag-2)
CN(C)CCCN=c1cc(-c2ccccc2)oc2ccc(Cl)cc12	none (no result: CHO parental Ca, OX1R antag-1, OX1R antag-2)
Cc1c(O)ccoc1=O	GPR7 antag 21 | GPR7 antag conf inactive | MCHR1 antag inactive
NC(=O)C1CCN(C(=O)c2ccc(Oc3ccccc3)cc2)CC1	none
Cc1onc(-c2ccccc2)c1CNC(=O)Nc1ccc(C(F)(F)F)cc1	GPR7 antag 24, OX1R antag-1 49 | GPR7 antag conf 28 | MCHR1 antag 52
COc1ccc2[nH]cc(C(=O)NCCc3ccccc3)c(=O)c2c1	none
Nc1ccc(CCc2ccc(N)cc2)cc1	none (no result: GPR7 antag)
COc1ccc(NC(=O)N(C)C[C@H]2OCc3cnnn3CCCC(=O)N([C@H](C)CO)C[C@@H]2C)c(OC)c1	none (no result: CHO parental Ca, GPR7 antag, OX1R antag-1, OX1R antag-2)
N#CCCN1CCN(Cc2cc(-c3ccccc3)ccc2O)CC1	GPR7 antag 30.7 | GPR7 antag conf inactive | MCHR1 antag inactive
FC(F)(F)c1nc(Sc2ncccc2C(F)(F)F)n[nH]1	none
O=C(c1ccco1)N1CCN(c2ncnc3scc(-c4ccccc4)c23)CC1	none
CCN(CC)C(=O)CCCc1c[nH]c2ccccc12	none
CN(CCOc1ccc(Cl)cc1)CC(=O)Nc1ccc(OC(F)F)cc1	GPR7 antag 38.7 | GPR7 antag conf inactive | MCHR1 antag inactive
CCN(CC)CCCN(C(=O)c1ccco1)c1nc(-c2ccc(Cl)cc2)cs1	GPR7 antag 24 | GPR7 antag conf 31 | MCHR1 antag 38
Cc1c(NC(=O)c2cccs2)cccc1-c1nc2ccccc2s1	GPR7 antag 33.2 | GPR7 antag conf 44.5 | MCHR1 antag 64.3
